Measurements from PubChem BioAssay AID638 (SRMLSC, 2007).

Tested on: E. coli BW25113 wild type growth inhibition, OD615
Experiment: growth inhibition of wild-type E. coli, dose response, BW25113 wild type, OD615 (AID 638)
Outline: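 Assay system: E. coli BW25113 wild type; buffer or medium: Kanamycin-supplemented LB broth; signal: optical density (absorbance) at 615 nm; controls: chloramphenicol 30 µM control; doses: compound concentration series; times: bacterial exposure to compound 20 h at 37 °C; evaluation: IC50 from 4-parameter logistic, bounds fixed 0–100%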

Row | SMILES | IC50 [µM]
1 | CCC(=O)N1CCN(c2cc3c(cc2F)c(=O)c(C(=O)O)cn3CC)CC1 | 3.16
2 | Cc1ccsc1C(=O)Nc1nnc(-c2ccco2)o1 | 60.3
3 | c1ccc(-c2cccc(-c3ccccn3)n2)nc1 | 66.8
4 | COc1c(N2CCNC(C)C2)c(F)cc2c(=O)c(C(=O)O)cn(C3CC3)c12 (centres undefined) | < 0.195
5 | O=c1ccsn1Cc1ccccc1 | 23.6
6 | CC(=O)c1c(C)n([O-])c2ccccc2[n+]1=O | 19.5
7 | O=C(Nc1nnc(-c2ccccc2)o1)c1ccc(Cl)cc1 | 102
8 | CN(C)[C@@H]1C(=O)C(C(N)=O)=C(O)[C@@]2(O)C(=O)C3=C(O)c4c(O)ccc(Cl)c4[C@@H](O)[C@H]3C[C@@H]12 | 0.609
9 | CCCCOc1ccc(NC2=NC3(CCCCC3)N=C(N)N2)cc1 | 89
10 | CCn1cc(C(=O)Nc2nncs2)c(=O)c2cc(F)c(N3CCN(C(=O)c4ccco4)CC3)cc21 | 75.6
11 | O=S1(=O)Nc2c(ccc3cccnc23)-c2ccccc21 | 26.8
12 | COc1cc(Cc2cnc(N)nc2N)cc(OC)c1OC | 0.688
13 | CO[C@@]1(NC(=O)Cc2cccs2)C(=O)N2C(C(=O)O)=C(COC(N)=O)CS[C@@H]21 | 7.91
14 | C=CCNc1ncnc2c1[nH]c1ccc(C)cc12 | 35.4
15 | CCn1cc(C(=O)NCc2ccc3c(c2)OCO3)c(=O)c2cc(F)c(N3CCN(C)CC3)cc21 | 28.2
16 | CCSc1nnc(NC(=O)c2ccccn2)s1 | 92.8
17 | COc1cccc(C(=O)Nc2nnc(-c3cccs3)o2)c1 | 79.6
18 | CN1CCN(c2c(F)cc3c(=O)c(C(=O)O)cn4c3c2SCC4)CC1 | 1.1
19 | O=C(Nc1cccc(Cl)c1)Nc1nccs1 | 96.1
20 | N#Cc1ccc(NC(=O)Nc2ccc(Cl)cc2)cc1 | 49.2
21 | CC(=O)OCC1=C(C(=O)O)N2C(=O)[C@@H](NC(=O)Cc3cccs3)[C@H]2SC1 | 10.6
22 | Oc1c(CN2CCCCC2)cc(Br)c2cccnc12 | 61.3
23 | NC1C2CN(c3nc4c(cc3F)c(=O)c(C(=O)O)cn4-c3ccc(F)cc3F)CC12 (centres undefined) | < 0.195
24 | CCn1cc(C(=O)O)c(=O)c2cc(F)c(N3CCN(C(=O)Nc4ccccc4)CC3)cc21 | 2.28
